Measured values pooled from the literature.
Each line is one published result; the experiments were not run side by side.
Target: Atypical kinase COQ8B, mitochondrial (COQ8B, Homo sapiens, UniProt Q96D53)
One construct used (Q96D53 1-544): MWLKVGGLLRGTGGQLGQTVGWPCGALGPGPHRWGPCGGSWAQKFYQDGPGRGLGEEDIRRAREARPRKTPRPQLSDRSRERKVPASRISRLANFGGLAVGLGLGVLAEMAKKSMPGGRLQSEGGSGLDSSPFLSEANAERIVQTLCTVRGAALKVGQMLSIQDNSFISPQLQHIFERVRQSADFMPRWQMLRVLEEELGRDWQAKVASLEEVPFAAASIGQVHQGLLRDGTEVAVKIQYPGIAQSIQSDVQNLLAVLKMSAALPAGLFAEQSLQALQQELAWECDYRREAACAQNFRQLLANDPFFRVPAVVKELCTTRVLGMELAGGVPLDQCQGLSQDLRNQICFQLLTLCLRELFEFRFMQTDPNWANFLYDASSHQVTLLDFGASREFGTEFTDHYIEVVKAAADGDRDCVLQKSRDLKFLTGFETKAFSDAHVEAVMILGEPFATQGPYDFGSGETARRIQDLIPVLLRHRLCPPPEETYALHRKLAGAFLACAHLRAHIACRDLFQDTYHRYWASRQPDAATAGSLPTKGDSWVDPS

Compound	read-out	method	concentration	remaining binding [%]
O=C(c1ccc(Nc2nccc(-c3cc4ccccc4s3)n2)cc1)N1CCC(N2CCCC2)CC1	binding	competition with immobilised ligand	1 µM	90
COc1cnc(Nc2cccc(S(N)(=O)=O)c2)nc1N1CCN(c2ccccc2)CC1	binding	competition with immobilised ligand	1 µM	85
Cc1cnn2ncc(-c3ccnc(N(C)C)n3)c2c1	binding	–	1 µM	81
C[C@@H](c1ccc(-n2cnc3c(N)ncnc32)cc1)N1CCc2nn(C)c(Cc3ccccc3)c2C1=O	binding	competition with immobilised ligand	0.1 µM	80
N[C@H]1CCN(c2nccc(-c3cnn4ncccc34)n2)C1	binding	–	1 µM	74
O=C(NCCCN1CCOCC1)c1ccc(Nc2ncc(Cl)c(-c3ccc(Cl)s3)n2)cc1	binding	competition with immobilised ligand	1 µM	34
FC(F)(F)Oc1cccc(-c2cnc3ccc(-c4ccncc4)nn23)c1	cell-free assay	competition with immobilised ligand	5 µM	85
O=C(NCC1CCOCC1)c1n[nH]cc1NC(=O)c1c(F)cccc1F	binding	competition with immobilised ligand	1 µM	85
C=CC(=O)N1CCC(C(=O)NCC(=O)N2CCN(c3nc(-c4cnc(N)nc4C(F)F)nc(N4CCOCC4)n3)CC2)CC1	binding	competition with immobilised ligand	1 µM	100
CCCCN(CCCC)C(=O)CN1C[C@@H](c2cc(OC)c3c(c2)OCO3)[C@H](C(=O)O)[C@H]1CC(C)(C)CCC	cell-free assay	competition with immobilised ligand	1 µM	80.2
CN(C)c1nccc(-c2cnn3ncccc23)n1	binding	–	1 µM	100
CN(C(=O)c1ccccc1)c1cc(N(C)c2ccc3c(c2)CCc2ccc(C(=O)NCCN4CCOCC4)cc2C3=O)ccc1F	cell-free assay	competition with immobilised ligand	1 µM	100
CC1CCCN1c1nccc(-c2cnn3ncccc23)n1 (stereo not shown)	binding	–	1 µM	68
O=C(Nc1ccc(Oc2ccc(F)cc2)cc1)N1CCc2ncccc2[C@H]1c1ccc(F)cc1	cell-free assay	competition with immobilised ligand	1 µM	92
Nc1ncc2c(n1)-c1c([nH]c3ccc(C#CC4CC4)cc13)CCCC2	binding	competition with immobilised ligand	1 µM	90
O=C(c1ccc(Nc2ncc(Cl)c(-c3ccc(Cl)s3)n2)cc1)N1CCC(N2CCCC2)CC1	binding	competition with immobilised ligand	1 µM	21
C[C@@H]1CN(c2cc(-c3nn(C)c4ccc(OC5(C)CC5)cc34)ncn2)C[C@H](C)O1	cell-free assay	competition with immobilised ligand	1 µM	100
c1cnn2ncc(-c3ccnc(N4CCC45COC5)n3)c2c1	binding	–	1 µM	100
CS(=O)(=O)c1cc(C2(NC(=O)c3cncc4c3cnn4-c3ccc(F)cc3)CC2)ccn1	cell-free assay	competition with immobilised ligand	1 µM	100
C[C@H]1CCN(c2nccc(-c3cnn4ncccc34)n2)C1	binding	–	1 µM	92
O=C(NS(=O)(=O)c1ccc(NCC2CCOCC2)c([N+](=O)[O-])c1)c1ccc(N2CCN(Cc3ccc(C(F)(F)F)cc3-c3ccc(Cl)cc3)CC2)cc1Oc1cnc2[nH]ccc2c1	cell-free assay	competition with immobilised ligand	1 µM	90
COc1cnc(Nc2cccc(S(N)(=O)=O)c2)nc1N1CCN(c2ccccc2)C(=O)C1	binding	competition with immobilised ligand	1 µM	100
